Inconclusive results are not listed.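 The calls were made as follows, unless noted: active = RAM network inhibition above 8.4% in each of two replicates, 3 SD over the compound average; inconclusive = above 8.4% inhibition in only one replicate; inactive = 8.4% inhibition or less in each replicate.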
Columns and labels:
[1] = S. cerevisiae growth inhibition in permissive medium (OD615), pilot counter-assay for S. cerevisiae lifespan shortening project, permissive growth control (AID 705;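 active = growth inhibition above 25% in both replicates, a cutoff set 3 SD above the mean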); conditions: OD615, 24 h, at 10 µM, active compounds read high
In short: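 System: Engineered DeaD yeast | Buffer or medium: SC raffinose/galactose permissive medium | Doses: 10 µM single dose, 0.25% DMSO | Times: 24 h exposure, 30 °C | Measured by: OD615 turbidity read | Read-out: Yeast growth inhibition indicated by reduced 24 h OD615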

[2] = S. cerevisiae growth inhibition in restrictive medium, OD615, pilot screen, restrictive growth control, yeast lifespan reduction project (AID 706;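 active = growth inhibition above a set limit, 3 SD over mean compound inhibition, in both replicates, cut at about 43% in these data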;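 also: modified DeaD lifespan yeast strain shifted to restrictive glucose medium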); conditions: OD615, 48 h, at 10 µM, active compounds read high
In short: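 Assay system: engineered S. cerevisiae DeaD strain; Buffer or medium: CSMM-D glucose medium; Dosing: 10 µM compound, 0.25% DMSO; Times: cell pre-growth 4 h, compound exposure 48 h, 30 °C; Detection: absorbance (optical density) measured at 615 nm.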

[3] = doxorubicin toxicity protection in MRP-1 cells – H69AR cells, CellTiter-Glo, duplicate, MRP-1 activator project, pilot screen (AID 807;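 active = viability increase at or above a cutoff of the median across tested compounds plus 3 SD, cut at about 8.5% in these data, passing the limit was not always enough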;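 also: compound pretreatment 18-22 h then 72 h combined with doxorubicin; 0% = doxorubicin alone and 100% = vehicle without doxorubicin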); conditions: H69AR viability with doxorubicin, CellTiter-Glo luminescence; at 10 µM; active compounds read high
[4] = viability of HCT116 without oncogenic beta-catenin – human colon tumor cells, pilot screen (AID 823;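 active = cell viability at or below a set limit in both duplicate runs, the limit being the all-compound median minus 4 SD, cut at about 23% in these data, passing the limit was not always enough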;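 also: 0% = wells killed by 20 µM Hyamine and 100% = untreated DMSO cell wells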); conditions: HCT116 beta-catenin knockout viability, CellTiter-Glo, 60 h; at 10 µM; active compounds read low
[5] = RAM pathway blockade in budding yeast – dse1pr::URA3 reporter, 5-FOA selection, pilot screen (AID 869;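 active = inhibition over a set limit, the all-compound mean plus 3 SD, in both replicate runs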;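 also: 0% = DMSO wells with no growth and 100% = 10 µM 1-NA-PP1 with full growth; RAM network block rescues cells from 5-FOA so hits raise OD615 growth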); conditions: S. cerevisiae dse1pr::URA3 5-FOA growth, OD615, 2 d; at 10 µM; active compounds read high; strain carries analog-sensitive mutant Cbk1 kinase
[6] = RAM signaling pathway blockade in yeast – S. cerevisiae, Pdr1DBD-CYC8 efflux-inhibited sensitized strain, primary screen (AID 1298);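 also: 0% = DMSO untreated cells without growth and 100% = 10 µM 1-NA-PP1 full growth; higher means more yeast growth rescued from 5-FOA killing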; conditions: S. cerevisiae cbk1-as DSE1-URA3 strain, 5-FOA growth OD615, 2 d; at 50 µM; active compounds read high
[7] = viability of PTEN-null HCT116 cells – cell-based, HCT116 clonal line, CellTiter-Glo, pilot screen (AID 824;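 active = viability at or below 27.92% in each of two runs, the all-compound median minus 4 SD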;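 also: 0% = 20 µM Hyamine control and 100% = vehicle cell control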); conditions: HCT116 PTEN-deleted viability, 60 h, at 10 µM, active compounds read low

CCCn1cc(S(=O)(=O)CC(=O)N2CCc3ccccc32)c2ccccc21
inactive: growth inhibition [1] -14.9% | growth inhibition [2] -8.48% | viability increase [3] -5.64% | viability [4] 96.9% | inhibition [5] 4.21% | RAM network inhibition [6] 5.15%

CCCCCn1c(=O)[nH]c2cc(C(=O)NCc3ccc4c(c3)OCO4)ccc2c1=O
inactive: growth inhibition [1] -12.1% | growth inhibition [2] -10.7% | viability increase [3] -6.7% | viability [4] 71.2% | inhibition [5] 3.82% | RAM network inhibition [6] 5.87%

CCC(=O)N1CCc2cc(Br)cc(S(=O)(=O)N3CCN(c4ccccn4)CC3)c21
inactive: growth inhibition [1] -6.54% | growth inhibition [2] -9.5% | viability increase [3] -2.05% | viability [4] 101% | inhibition [5] 0.44% | RAM network inhibition [6] 9.66%

CN1CCc2c(sc3nc(SCC(N)=O)n(-c4ccccc4)c(=O)c23)C1
inactive: growth inhibition [1] -17.8% | growth inhibition [2] 9.25% | viability increase [3] -0.53% | viability [4] 84.3% | inhibition [5] 4.08% | RAM network inhibition [6] 3.54%

CCOC(=O)N1CCN(C(=O)CN(C2CCCCC2)S(=O)(=O)c2ccc(C)cc2)CC1
inactive: growth inhibition [1] -13.9% | growth inhibition [2] -3.6% | viability increase [3] -4.47% | viability [7] 97.3% | inhibition [5] 1.92% | RAM network inhibition [6] -1.07%
